These results are taken from ChEMBL document CHEMBL1154106, “Inhibitory effects of 5-benzylidene barbiturate derivatives on mushroom tyrosinase and their antibacterial activities” (Eur J Med Chem, 2009).

The target of one assay is T1, Tyrosinase (Agaricus bisporus, UniProt O42713).
T1 sequence (O42713 whole entry): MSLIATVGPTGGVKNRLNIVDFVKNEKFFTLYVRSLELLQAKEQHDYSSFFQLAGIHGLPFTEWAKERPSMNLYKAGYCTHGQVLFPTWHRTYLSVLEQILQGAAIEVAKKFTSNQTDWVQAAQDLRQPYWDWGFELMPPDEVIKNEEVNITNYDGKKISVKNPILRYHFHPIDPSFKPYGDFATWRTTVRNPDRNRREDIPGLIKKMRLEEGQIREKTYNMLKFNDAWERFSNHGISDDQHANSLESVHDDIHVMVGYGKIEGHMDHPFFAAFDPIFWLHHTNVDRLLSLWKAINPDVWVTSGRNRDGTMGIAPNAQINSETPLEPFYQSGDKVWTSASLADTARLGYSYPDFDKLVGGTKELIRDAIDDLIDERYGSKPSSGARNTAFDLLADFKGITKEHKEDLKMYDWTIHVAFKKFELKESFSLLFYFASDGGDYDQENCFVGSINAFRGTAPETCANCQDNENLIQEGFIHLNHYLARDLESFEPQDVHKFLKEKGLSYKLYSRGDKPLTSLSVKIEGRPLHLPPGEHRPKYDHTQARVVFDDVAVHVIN
Description: Inhibition of mushroom tyrosinase. Summed up:
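Mushroom tyrosinase diphenolase assay: 1 mL reaction with 0.5 mM L-DOPA in 50 mM sodium phosphate buffer, pH 6.8, enzyme final 0.5 mg/mL, 25 °C. Compounds dissolved in DMSO (2.0% final); DMSO-only controls run. Dopachrome formation followed at 475 nm for 1 min. IC50 interpolated from dose–response curves; means of three experiments.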

In a further assay the test system is Escherichia coli. Description: Antibacterial activity against Escherichia coli at 1 mg/ml after 24 hrs by agar dilution method. Format: functional, organism-based. (In general: In agar dilution, organisms are placed on agar that contains the substance at set levels.)
The target of assay [1] is T2, Tyrosinase (Agaricus bisporus) (UniProt O42713).
T2 sequence (whole entry): T1 sequence (O42713 whole entry)
Description: Inhibition of mushroom tyrosinase at 200 uM. Summed up:
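Single-concentration check in the mushroom tyrosinase diphenolase assay. Conditions: 0.5 mM L-DOPA, 50 mM phosphate buffer pH 6.8, enzyme 0.5 mg/mL, 25 °C, 2.0% DMSO final with DMSO controls. Activity read as dopachrome absorbance at 475 nm over 1 min.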

The subject of assay [2] is Staphylococcus epidermidis. Description: Antibacterial activity against Staphylococcus epidermidis at 1 mg/ml after 24 hrs by agar dilution method. The assay is classed as functional, organism-based. Summed up: (§1)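 Agar well diffusion: overnight (16–18 h, 37 °C) cultures set to 0.5 McFarland and mixed into Mueller–Hinton agar. Compound stock 1 mg/mL in DMSO loaded into 6 mm wells, with DMSO as control and levofloxacin as reference. Plates incubated 37 °C for 24 h. Read-out is the diameter of the growth-inhibition zone around each well.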

A further assay relates to Staphylococcus aureus. Description: Antibacterial activity against Staphylococcus aureus after 24 hrs by agar dilution method. Format: functional. Summed up:
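MIC by agar dilution on Mueller–Hinton agar containing twofold serial dilutions from a 1 mg/mL DMSO stock. Final levels 50, 25, 12.5, 6.25, 3.1, 1.5, 0.8, 0.4 and 0.2. Inoculum was 16–18 h cultures at 0.5 McFarland; plates incubated 37 °C for 24 h. MIC is the lowest concentration preventing visible growth; levofloxacin was the reference.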

The next assay concerns Staphylococcus. Description: Antibacterial activity against Staphylococcus albus at 1 mg/ml after 24 hrs by agar dilution method. The assay is classed as functional, organism-based.
The next assay concerns Pseudomonas aeruginosa. Description: Antibacterial activity against Pseudomonas aeruginosa at 1 mg/ml after 24 hrs by agar dilution method. Format: functional, organism-based. Summed up: as §1
In the next assay the test system is Bacillus cereus. Description: Antibacterial activity against Bacillus cereus at 1 mg/ml after 24 hrs by agar dilution method. Format: functional, organism-based.

Structures are written as SMILES. Calls of active or inactive are those of the source. The rule behind the calls is not given here. Some results are limits rather than exact numbers.

By IC50 is commonly meant the concentration needed to halve the response being measured. A higher IC50 goes with a need for much substance. By inhibition is commonly meant the change of the read-out against control, counted positive when it falls. Read a high inhibition as strong suppression. For orientation: MIC means the lowest concentration that inhibits growth of the organism. Low values mean greater potency, high ones weaker potency. On to `O=C1NC(=O)C(Cc2ccc(O)cc2)C(=O)N1`, for which the IC50 on Tyrosinase is above 200 µM. Besides, the result (with Escherichia coli; in assay [2]; with Staphylococcus; in the assay with Pseudomonas aeruginosa; in the assay on Bacillus cereus) was inactive. In addition, the inhibition in assay [1] came to 47.5%. The same compound showed an MIC with Staphylococcus aureus above 12.5 µg/mL.
At Tyrosinase, `COCCOCCOc1ccc(C=C2C(=O)NC(=O)NC2=O)cc1` registered an IC50 of 137 µM. Besides, the result (in the assay on Escherichia coli; in assay [2]; in the assay with Staphylococcus; in the assay on Pseudomonas aeruginosa; with Bacillus cereus) was inactive. Also, the inhibition in assay [1] was determined as 88.7%. This compound also showed an MIC against Staphylococcus aureus above 25 µg/mL.
Regarding `COCCOc1ccc(C=C2C(=O)NC(=S)NC2=O)cc1`, the IC50 against Tyrosinase stood at 28.4 µM. The result (in the assay on Escherichia coli; in assay [2]; with Staphylococcus; with Pseudomonas aeruginosa; with Bacillus cereus) was inactive. The compound also came in with an inhibition in assay [1] of 100%. Moreover, in the assay with Staphylococcus aureus, the MIC is above 12.5 µg/mL.
In the case of `CCCCOCCOc1ccc(C=C2C(=O)NC(=O)NC2=O)cc1`, at Tyrosinase, the midpoint of inhibition, the IC50, lay at 45.4 µM. Further, the result (in the assay on Escherichia coli; in assay [2]; in the assay with Staphylococcus; with Pseudomonas aeruginosa; in the assay on Bacillus cereus) was inactive. For the same compound, in assay [1], the inhibition was found to be 100%. In the assay on Staphylococcus aureus, this compound yielded an MIC above 25 µg/mL.
In turn, `COCCOc1ccc(CC2C(=O)NC(=S)NC2=O)cc1` gave an IC50 on Tyrosinase of 113 µM. Moreover, the result (in the assay with Escherichia coli; in assay [2]; with Staphylococcus; in the assay on Pseudomonas aeruginosa; in the assay with Bacillus cereus) was inactive. This compound also yielded an inhibition in assay [1] of 100%. In the assay on Staphylococcus aureus, this compound gave an MIC above 12.5 µg/mL.
As for `COCCOc1ccc(C=C2C(=O)NC(=O)NC2=O)cc1`, it took 75.4 µM to reach half-maximal inhibition on Tyrosinase (IC50). Further, the outcome (with Escherichia coli; in assay [2]; in the assay with Staphylococcus; with Pseudomonas aeruginosa; in the assay on Bacillus cereus) was inactive. Further, the inhibition in assay [1] amounted to 100%. This compound also showed an MIC in the assay with Staphylococcus aureus above 25 µg/mL.
